Results reported in ChEMBL document CHEMBL1153209, “Synthesis and biological activity of a potent and orally bioavailable SCD inhibitor (MF-438)” (Bioorg Med Chem Lett, 2010).
pIC50: −log10 of the molar value.

Assays:
[1] = target: T1, Acyl-CoA desaturase 1 (Rattus norvegicus, UniProt P07308); experiment: Inhibition of SCD1 in rat liver microsomes; design: species or system Microsome
T1 sequence (P07308 whole entry): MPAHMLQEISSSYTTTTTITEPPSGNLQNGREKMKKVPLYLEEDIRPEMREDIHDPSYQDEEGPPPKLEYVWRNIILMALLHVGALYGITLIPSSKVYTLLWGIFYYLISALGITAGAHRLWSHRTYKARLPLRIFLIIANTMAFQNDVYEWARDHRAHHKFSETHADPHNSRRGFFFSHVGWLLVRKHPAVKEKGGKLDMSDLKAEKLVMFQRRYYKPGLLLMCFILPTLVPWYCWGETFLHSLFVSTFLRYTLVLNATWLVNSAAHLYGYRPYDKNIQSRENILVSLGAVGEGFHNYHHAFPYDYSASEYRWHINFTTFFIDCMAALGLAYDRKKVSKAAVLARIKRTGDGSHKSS

[2] = test system: Mus musculus; experiment: Inhibition of stearoyl-CoA […] in high-carbohydrate diet-fed mouse liver dosed orally assessed as conversion of [14C]stearic acid to [14C]oleic acid; assay type: functional; conditions: po
In short: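 Mice on a high-carbohydrate diet given compound PO, then IV 14C-stearic acid tracer 1 h later; livers collected 2 h after tracer and lipids analysed.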

[3] = Oral bioavailability in rat; assay type: ADME, organism-based; conditions: in vivo
[4] = Oral bioavailability in mouse; assay type: ADME, organism-based; conditions: in vivo
[5] = Half life in mouse; assay type: ADME, organism-based; conditions: in vivo
[6] = Half life in rat; assay type: ADME, organism-based; conditions: in vivo
[7] = target: T2, Cytochrome P450 3A4 (Homo sapiens, UniProt P08684); experiment: Inhibition of CYP3A4 up to 30 uM; assay type: ADME
T2 sequence (P08684 whole entry): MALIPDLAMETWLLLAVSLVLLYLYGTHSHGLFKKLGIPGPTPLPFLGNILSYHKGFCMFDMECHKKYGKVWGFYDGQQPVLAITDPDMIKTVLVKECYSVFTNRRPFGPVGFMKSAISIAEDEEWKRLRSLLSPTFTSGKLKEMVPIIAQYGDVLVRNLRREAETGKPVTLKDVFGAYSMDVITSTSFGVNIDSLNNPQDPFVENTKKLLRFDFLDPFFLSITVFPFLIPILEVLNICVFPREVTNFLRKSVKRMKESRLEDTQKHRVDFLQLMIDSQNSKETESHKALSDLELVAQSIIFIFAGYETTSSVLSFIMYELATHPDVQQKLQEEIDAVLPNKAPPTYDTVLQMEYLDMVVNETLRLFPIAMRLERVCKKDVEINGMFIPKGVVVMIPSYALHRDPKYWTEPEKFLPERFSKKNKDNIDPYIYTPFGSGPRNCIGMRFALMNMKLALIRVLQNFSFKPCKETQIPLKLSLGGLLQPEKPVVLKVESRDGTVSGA

[8] = target: T3, Cytochrome P450 2D6 (Homo sapiens, UniProt P10635); experiment: Inhibition of CYP2D6 up to 30 uM; assay type: ADME
T3 sequence (P10635 whole entry): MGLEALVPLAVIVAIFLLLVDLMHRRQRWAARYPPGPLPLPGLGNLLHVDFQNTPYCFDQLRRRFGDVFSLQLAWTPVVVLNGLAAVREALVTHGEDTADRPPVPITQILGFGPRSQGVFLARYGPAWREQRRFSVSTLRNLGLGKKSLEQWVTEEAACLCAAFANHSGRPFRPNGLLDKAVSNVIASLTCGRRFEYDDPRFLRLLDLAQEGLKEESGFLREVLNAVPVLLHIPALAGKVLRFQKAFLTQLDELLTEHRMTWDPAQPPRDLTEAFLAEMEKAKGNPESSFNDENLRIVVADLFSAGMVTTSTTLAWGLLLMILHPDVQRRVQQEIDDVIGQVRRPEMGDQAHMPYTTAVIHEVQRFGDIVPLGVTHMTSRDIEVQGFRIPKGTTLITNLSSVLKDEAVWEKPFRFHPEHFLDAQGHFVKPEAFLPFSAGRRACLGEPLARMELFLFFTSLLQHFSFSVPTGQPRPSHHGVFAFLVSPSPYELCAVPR

[9] = test system: Mus musculus; experiment: Toxicity in DIO mouse assessed as alopecia at 5 mg/kg qd for 1 week; assay type: organism-based; design: dose 5 mg/kg; conditions: in vivo, 168 h
[10] = test system: Mus musculus; experiment: Toxicity in DIO mouse assessed as partial eye closure at 5 mg/kg qd for 1 week; assay type: organism-based; design: dose 5 mg/kg; conditions: in vivo, 168 h
[11] = test system: Mus musculus; experiment: Toxicity in diet-induced obese chronic po dosed mouse; conditions: in vivo
[12] = Half life in rat at 10 mg/kg, po or 2 mg/kg, iv; assay type: ADME, organism-based; conditions: in vivo
In short: (§1)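 Rats dosed 10 mg/kg PO and 2 mg/kg IV; plasma concentration sampled over time for parent and its acid metabolite; each time point is the average of two animals.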

[13] = Bioavailability in rat at 10 mg/kg, po or 2 mg/kg, iv; assay type: ADME, organism-based; conditions: in vivo; in short: as §1
[14] = target: T2, Cytochrome P450 3A4; experiment: Inhibition of CYP3A4; assay type: ADME
[15] = target: T3, Cytochrome P450 2D6; experiment: Inhibition of CYP2D6; assay type: ADME
[16] = AUC in rat at 10 mg/kg, po; assay type: ADME, organism-based; design: dose 10 mg/kg, route oral; conditions: plasma; in short: as §1
[17] = AUC in rat at 2 mg/kg, iv; assay type: ADME, organism-based; design: dose 2 mg/kg, route intravenous; conditions: plasma; in short: as §1
[18] = test system: Rattus norvegicus; experiment: Stability in rat assessed as AUC of 6-(4-(2-(trifluoromethyl)phenoxy)piperidin-1-yl)pyridazine-3-carboxylic acid at 10 mg/kg, po; assay type: ADME, organism-based; design: dose 10 mg/kg, route oral; conditions: in vivo; in short: as §1

c1cc(OC2CCN(c3ccc(-n4ccnc4)nn3)CC2)c2cc[nH]c2c1
pIC50 [1]: 6.79

O=C(NCCC1CC1)c1ccc(N2CCN(C(=O)c3ccccc3C(F)(F)F)CC2)nn1
pIC50 [1]: 6.49

CC(C)(C)c1nnc(-c2ccc(N3CCC(Oc4ccccc4C(F)(F)F)CC3)nn2)s1
pIC50 [1]: 6.15

Oc1nnc(-c2ccc(N3CCC(Oc4ccccc4C(F)(F)F)CC3)nn2)s1
pIC50 [1]: 8.21

CC(C)c1nnc(-c2ccc(N3CCC(Oc4ccccc4C(F)(F)F)CC3)nn2)s1
pIC50 [1]: 8.06

COc1ccccc1OC1CCN(c2ccc(-n3ccnc3)nn2)CC1
pIC50 [1]: 6.27

c1ccc(OC2CCN(c3ccc(-n4ccnc4)nn3)CC2)cc1
pIC50 [1]: 5.72

CC(C)c1nnc(-c2ccc(N3CCC(Oc4ccccc4C(F)(F)F)CC3)nn2)o1
pIC50 [1]: 8.41

OCc1nnc(-c2ccc(N3CCC(Oc4ccccc4C(F)(F)F)CC3)nn2)o1
pIC50 [1]: 8.54

Cc1nnc(-c2ccc(N3CCC(Oc4ccccc4C(F)(F)F)CC3)nn2)s1
ED50 [2]: 1 mg/kg | pIC50 [1]: 8.64 | bioavailability [3]: 38% | bioavailability [4]: 73% | half-life [5]: 6.4 h | half-life [6]: 6 h | inhibition (INH) [7]: Not Active | inhibition (INH) [8]: Not Active | Activity [9]: Toxic | Activity [10]: Toxic | Activity [11]: Toxic

Brc1ccccc1OC1CCN(c2ccc(-n3ccnc3)nn2)CC1
pIC50 [1]: 8.30

Cc1cccc(OC2CCN(c3ccc(-n4ccnc4)nn3)CC2)c1
pIC50 [1]: 6.60

Cc1ccc(OC2CCN(c3ccc(-n4ccnc4)nn3)CC2)cc1
pIC50 [1]: 6.28

FC(F)(F)c1ccccc1OC1CCN(c2ccc(-n3ccnc3)nn2)CC1
pIC50 [1]: 8.40 | half-life [12]: 1.2 h | bioavailability [13]: 53% | pIC50 [14]: 6.40 | pIC50 [15]: 6.52

FC(F)(F)c1cccc(OC2CCN(c3ccc(-n4ccnc4)nn3)CC2)c1
pIC50 [1]: 7.72

FC(F)(F)c1ccc(OC2CCN(c3ccc(-n4ccnc4)nn3)CC2)cc1
pIC50 [1]: 6.43

FC(F)(F)c1ccccc1OC1CCN(c2ccc(-c3nnco3)nn2)CC1
pIC50 [1]: 7.66

O=C(NCCC1CC1)c1ccc(N2CCC(Oc3ccccc3C(F)(F)F)CC2)nn1
pIC50 [1]: 7.85

c1cc2c(c(OC3CCN(c4ccc(-n5ccnc5)nn4)CC3)c1)CCC2
pIC50 [1]: 8.00

NC(=O)c1ccc(N2CCC(Oc3ccccc3C(F)(F)F)CC2)nn1
pIC50 [1]: 7.80 | AUC [16]: 0.9 µM·h | AUC [17]: 1.9 µM·h | AUC [18]: 179 µM·h | half-life [12]: 0.54 h | bioavailability [13]: 10%

O=C(O)c1ccc(N2CCC(Oc3ccccc3C(F)(F)F)CC2)nn1
pIC50 [1]: 5.00

CC(C)Cc1nnc(-c2ccc(N3CCC(Oc4ccccc4C(F)(F)F)CC3)nn2)o1
pIC50 [1]: 7.82

CC(=O)c1ccccc1OC1CCN(c2ccc(-n3ccnc3)nn2)CC1
pIC50 [1]: 7.47

c1cn(-c2ccc(N3CCC(Oc4ccc5c(c4)CCC5)CC3)nn2)cn1
pIC50 [1]: 7.21

CC(C)(C)c1nnc(-c2ccc(N3CCC(Oc4ccccc4C(F)(F)F)CC3)nn2)o1
pIC50 [1]: 6.01

CC(C)Cc1nnc(-c2ccc(N3CCC(Oc4ccccc4C(F)(F)F)CC3)nn2)s1
pIC50 [1]: 7.43

Cc1nnc(-c2ccc(N3CCC(Oc4ccccc4C(F)(F)F)CC3)nn2)o1
pIC50 [1]: 8.22

Brc1cccc(OC2CCN(c3ccc(-n4ccnc4)nn3)CC2)c1
pIC50 [1]: 7.64

CCc1cccc(OC2CCN(c3ccc(-n4ccnc4)nn3)CC2)c1
pIC50 [1]: 7.42

N#Cc1ccccc1OC1CCN(c2ccc(-n3ccnc3)nn2)CC1
pIC50 [1]: 6.63

Cc1ccccc1OC1CCN(c2ccc(-n3ccnc3)nn2)CC1
pIC50 [1]: 7.41

CCc1ccccc1OC1CCN(c2ccc(-n3ccnc3)nn2)CC1
pIC50 [1]: 8.40

OCc1nnc(-c2ccc(N3CCC(Oc4ccccc4C(F)(F)F)CC3)nn2)s1
pIC50 [1]: 8.49
